Common to all, as to format: ADME, organism-based
The nature of series [1]: Clearance in rat at 5.0 mg/kg, iv. Also noted: dose 5 mg/kg, route intravenous. The following applies: in vivo. The method in brief:
(§1)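 Rats given 5.0 mg/kg IV or PO by n-in-1 cassette dosing; three animals per dosing group, parameters reported as the group average.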

A short description of series [2]: Half life in rat at 5.0 mg/kg, po. The arrangement: dose 5 mg/kg, route oral. The following applies: in vivo. The method in brief:
as §1

The nature of series [3]: Volume of distribution at steady state in rat at 5.0 mg/kg, iv. The arrangement: dose 5 mg/kg, route intravenous. The note with it: in vivo, read-out: Vdss. The method in brief:
as §1

Series [4] is described as follows: AUC in rat at 5.0 mg/kg, po. The arrangement: dose 5 mg/kg, route oral. The note with it: plasma. The essentials: as §1
The nature of series [5]: AUC in rat at 5.0 mg/kg, iv. The following applies: plasma. The arrangement: dose 5 mg/kg, route intravenous. The method in brief: as §1
Series [6] is described as follows: Oral bioavailability in rat at 5.0 mg/kg. The following applies: in vivo. The essentials:
as §1

Series [7] is described as follows: Half life in rat at 5.0 mg/kg, iv. The arrangement: dose 5 mg/kg, route intravenous. The following applies: in vivo. The essentials: as §1
Series [8] can be described thus: Oral bioavailability in rat. The following applies: in vivo.
Series [9] can be described thus: Half life in rat at […], iv. The note with it: in vivo. Also noted: dose 3.3 mg/kg, route intravenous.
Series [10] in a line: Half life in rat at […], po. The arrangement: dose 3.3 mg/kg, route oral. The following applies: in vivo.
The nature of series [11]: Clearance in rat at […], iv. Also noted: dose 3.3 mg/kg, route intravenous. The note with it: in vivo.
Series [12] in a line: Volume of distribution at steady state in rat at […], iv. Also noted: dose 3.3 mg/kg, route intravenous. The note with it: in vivo, read-out: Vdss.
Series [13] is described as follows: AUC in rat at […], po. The arrangement: dose 3.3 mg/kg, route oral. The note with it: plasma.
Series [14] in a line: AUC in rat at […], iv. The arrangement: dose 3.3 mg/kg, route intravenous. The note with it: plasma.
The nature of series [15]: Oral bioavailability in rat at […]. The following applies: in vivo.

In general, clearance refers to the volume of plasma or blood freed of the substance per unit of time. Read a high clearance as efficient removal. One may read the half-life as the time in which the quantity being followed falls by half. What is called AUC is the area under the concentration-time curve, a measure of exposure. Low readings indicate low exposure, high ones high exposure. For orientation: bioavailability means the share of a dose that reaches the circulation, judged against a reference dose that is usually intravenous. A low value points to poor availability.

Each structure is given as a SMILES string.

As for `Cc1cc(COc2ccc(C(=O)N[C@@H]3COC[C@@H]3C(=O)NO)cc2)c2ccccc2n1`, the clearance in series [1] is 38.3 mL/min/kg. Moreover, the half-life in [2] is 2.9 h; in series [7], 2.1 h. Besides, in [3], the Vd worked out at 0.8 L/kg. Also, the results for the AUC in series [4] and in [5] were 0.846 µM·h and 4.06 µM·h, respectively. This molecule registered a bioavailability in series [6] of 21%.
As to `Cc1cc(COc2ccc(C(=O)N[C@@H]3CN(S(C)(=O)=O)C[C@@H]3C(=O)NO)cc2)c2ccccc2n1`, in series [8], the bioavailability was found to be 3%.
Take `C#CCN1C[C@H](C(=O)NO)[C@H](NC(=O)c2ccc(OCc3cc(C)nc4ccccc34)cc2)C1`: the half-life in series [9] is 2.9 h; in [10], 3.1 h. The same molecule gave a clearance in series [11] of 55 mL/min/kg. Moreover, the Vd in [12] was found to be 1.7 L/kg. Moreover, the results for the AUC in series [13] and in series [14] were 0.567 µM·h and 2.23 µM·h, respectively. In series [15], the bioavailability was 25%.

The values above are taken from ChEMBL document CHEMBL1141560, “Alpha,beta-cyclic-beta-benzamido hydroxamic acids: novel templates for the design, synthesis, and evaluation of selective inhibitors of TNF-alpha converting enzyme (TACE)” (Bioorg Med Chem Lett, 2008).
